# Reference: paper PMC11249109 (Drug Design, Development and Therapy, 2024)
# Values joined by “and” are separate entries in the source; they are usually repeats but may differ in a detail not shown here. Equal entries are not always repeated. Where two headings read alike, the source gives them in different places.
# What was measured:
# [1] = low solubility but high permeability; cited from earlier work
# [2] = Percentage recovery of unchanged panduratin A in urine and feces; format: in vivo, Male Wistar rats; conditions: rats
# Procedure, shortened: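 Male Wistar rats (n=5/group, fasted 12 h) were dosed with 4.5 mg/kg i.v. (tail vein) or 45 mg/kg oral pure compound, both in 50% DMSO. Urine and feces were collected in metabolic cages at 0–24 and 24–72 h. Feces were bead-homogenised in methanol. Samples were precipitated with methanol containing glycyrrhizin as internal standard and quantified by negative-ESI triple-quadrupole LC-MS (calibration 0.98–1000 μg/L). Recovery is the amount excreted divided by the dose.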
# [3] = rats
# [4] = system: Nitric oxide; conditions: read-out: IC50, nitric oxide inhibition; cited from earlier work
# [5] = system: HIV-1 protease; conditions: read-out: IC50, HIV-1 protease activity; cited from earlier work
# [6] = Detection of panduratin A metabolites by QTOF LCMS in plasma, urine and feces; format: in vivo, Male Wistar rats; conditions: rats
# Procedure, shortened: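 Male Wistar rats (fasted 12 h) received 4.5 mg/kg test compound i.v. via the lateral tail vein in 50% DMSO. Plasma came from tail-vein blood spun at 5000 g, 10 min, 4°C. Urine and feces were collected in metabolic cages at 0–24 and 24–72 h. Samples were methanol-precipitated and run on QTOF LC-MS with a C18 column at 35 °C and a 0.1% formic acid water/acetonitrile gradient.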
# [7] = system: prostaglandin E2; conditions: read-out: IC50, prostaglandin E2 inhibition; cited from earlier work
# [8] = system: SARS-CoV-2; conditions: read-out: IC50, anti-SARS-CoV-2 activity; Vero E6 cells; cited from earlier work
# [9] = intravenous administration, 0–72 h
# [10] = 45 mg/kg as panduratin A p.o., IC50 from ref 7
compound,measurement,setting,value
COc1cc(O)c(C(=O)[C@@H]2[C@H](CC=C(C)C)C(C)=CC[C@H]2c2ccccc2)c(O)c1 [Panduratin A],BCS class,[1],BCS class II
same,unchanged panduratin A excreted in urine,[2]; [9],2 % of the administered dose
same,unchanged panduratin A excreted via feces,[2]; [9],25 % of the administered dose
same,unchanged panduratin A excreted in urine,"[2]; single oral administration, 0–72 h",~1 % of the administered dose
same,"unchanged panduratin A excreted in feces, over the experimental groups",[2]; summary over i.v. and oral groups,20–30 % of the administered dose and 22–60 % of the administered dose
same,plasma concentration after 72 h,[3]; 4.5 mg/kg i.v.,0.5 µg/mL
same,Cmax of panduratin A relative to in vitro anti-SARS-CoV-2 IC50,[3]; [10],approximately 15 fold
same,minimum plasma concentration at 24 h relative to in vitro anti-SARS-CoV-2 IC50,[3]; [10],approximately 10 fold
same,plasma concentration after 72 h,[3]; 45 mg/kg as panduratin A single p.o.,0.5 µg/mL
same,IC50,[4],0.175 µM
same,IC50,[5],18.7 µM
same,glucuronidation form of panduratin A,[6],not detected
same,metabolites in plasma or urine (QTOF LCMS),[6]; after i.v. 4.5 mg/kg,none of the metabolites of panduratin A were detected in plasma or urine
same,IC50,[7],0.0195 µM
same,IC50,[8],0.81 µM
